# Screening results: PubChem BioAssay, Johns Hopkins Ion Channel Center
# An excerpt weighted towards active compounds, which were near 3.5% of everything screened.
# RGS4 block = human RGS4 inhibition. HEK293 M3R/RGS4 inducible, Fluo-4 calcium flux; hits give high values; triggered by carbachol at its EC20. B-score at 10 µM. hit rate 0.45% among 310,000. AID 463165;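 active = B-score, a plate-corrected calcium signal, over three deviations above library mean, with baseline fluorescence within five deviations of library mean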;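 note: RGS4 expression induced by doxycycline in cells with stable M3 receptor; B-score is computed from the integrated fluorescence ratio over baseline after carbachol; higher B-score means a larger calcium signal and so more RGS4 inhibition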
# Target sequence (P49798 whole entry, looked up): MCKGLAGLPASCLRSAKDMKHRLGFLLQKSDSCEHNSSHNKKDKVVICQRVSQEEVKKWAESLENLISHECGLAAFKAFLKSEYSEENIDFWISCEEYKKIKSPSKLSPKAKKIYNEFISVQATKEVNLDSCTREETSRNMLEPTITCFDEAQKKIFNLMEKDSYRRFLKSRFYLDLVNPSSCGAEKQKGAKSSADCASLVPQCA
# RGS4 pot = potentiators or activators of RGS4; HEK293 M3R/inducible RGS4, carbachol calcium flux Fluo4; hits give low values; B-score at 10 µM; hit rate 0.92% among 310,000; AID 463111;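 active = B-score of the integrated calcium signal more than 4 SD below the library mean, with starting fluorescence not abnormally high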;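 note: negative B-score means reduced calcium response which marks RGS4 activation or potentiation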
#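 Test system: HEK293 cells with stable M3R and inducible RGS4; also added: carbachol at ECmax as muscarinic agonist stimulus; schedule: dye loading 30 min 37 °C, buffer rest 30 min RT; technique: kinetic calcium fluorescence imaging with Fluo4-AM dye, 2 µM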
# MrgX1 PAM = allosterically activates human MrgX1 receptor signaling; AID 588675; B-score at 10 µM; MrgX1-HEK293, Fluo-4 calcium flux, FDSS; hits give high values; Q96LB2; hit rate 0.63% among 310,000;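 active = plate-corrected calcium response at least 3 library SD above typical, normal starting fluorescence, not activating the receptor alone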;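 note: compound read alongside a low EC10 to EC30 dose of BAM8-22 agonist; peak minus trough fluorescence over baseline measured at the second addition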
# Target sequence (Q96LB2 whole entry, looked up): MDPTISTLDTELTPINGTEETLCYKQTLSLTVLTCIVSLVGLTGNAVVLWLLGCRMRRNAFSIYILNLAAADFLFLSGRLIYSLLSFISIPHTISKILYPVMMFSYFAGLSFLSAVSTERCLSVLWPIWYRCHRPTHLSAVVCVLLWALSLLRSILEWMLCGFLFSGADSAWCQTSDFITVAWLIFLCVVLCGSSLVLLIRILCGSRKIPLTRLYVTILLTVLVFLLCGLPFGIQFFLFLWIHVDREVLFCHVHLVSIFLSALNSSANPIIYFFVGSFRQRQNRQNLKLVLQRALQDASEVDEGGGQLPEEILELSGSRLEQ
# MrgX1 ag = agonists of human MrgX1 receptor; Q96LB2; MrgX1-HEK293 cells, Fluo-4 calcium fluorescence, agonist mode; hits give high values; B-score at 10 µM; hit rate 0.44% among 310,000; AID 588627;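 active = calcium response B-score plate-corrected fluorescence ratio at least 3 library SD, with starting fluorescence B-score inside 5 SD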
#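 Test system: HEK293 cells stably expressing human MrgX1 receptor; Input: fifteen thousand cells per well; Dosing: compound delivered in addition one of three; Schedule: overnight seeding, then 1 h dark dye loading; Technique: Fluo-4 NW calcium fluorescence; Measure: B-scored fluorescence response ratio; Controls: positive and negative controls per plate.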
# MrgX1 antag = blocks BAM8-22 activation of human MrgX1 receptor; hit rate 1.3% among 310,000; Q96LB2; B-score at 10 µM; AID 588676; MRGX1-HEK293 calcium flux, Fluo-4, BAM8-22 antagonism; hits give low values;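 active = calcium-response B-score plate-corrected more than 3 library SD below zero, starting fluorescence within 5 deviations, no agonist response on first addition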;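 note: peak minus trough fluorescence over baseline after final BAM8-22 challenge near maximal dose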
# Starred values were filed as active, the others as inactive; i = inactive; x = no result shown.
SMILES,RGS4 block,RGS4 pot,MrgX1 PAM,MrgX1 ag,MrgX1 antag
O=C(c1ccco1)N1CCN(c2ncnc3sc4c(c23)CCC4)CC1,i,-7.2*,i,i,i
N#CC1=C(N)SC(N)=C(C#N)C1c1ccoc1,i,i,i,37*,i
COCc1ccc(C(=O)N(C)CC2CCCN(CCc3ccc(Cl)cc3)C2)o1 (stereo not given),i,i,i,i,i
CN(C(=O)COc1ccccc1C(=O)NCCOc1ccccc1)c1ccccc1,i,-9.2*,i,i,-5.7*
O=C1Cc2ccccc2C(=O)N1CCc1ccccc1,i,i,i,i,-5.2*
CCOC(=O)NN1C(=O)c2ccccc2NC1c1ccc(OC)c(OC)c1 (stereo not given),i,i,i,i,i
Cn1c(-c2c(N)n(C3CCCC3)c3nc4ccccc4nc23)nc2ccccc21,i,-9*,i,i,-7.4*
CN1/C(=C/c2cccc[n+]2C)Sc2ccccc21,i,-7.5*,i,i,i
Cc1ccc(OCC(=O)NNC(=S)NC(=O)C2CCCCC2)c(C)c1,i,-7.1*,i,48*,i
Cc1c(N=Cc2ccc(O)c(Br)c2)cccc1[N+](=O)[O-],i,i,i,i,i
Cc1ccc2c(=O)cc(C(=O)NC3CCS(=O)(=O)C3)oc2c1C (stereo not given),i,i,i,i,i
CCCC(C)NC(=O)c1cc(C(=O)OC)cc([N+](=O)[O-])c1 (stereo not given),i,i,i,i,-5.2*
CCCCCC[N+](C)(C)CC/C=C1/c2ccccc2Sc2ccc(Cl)cc21,i,-9.5*,i,i,i
O=C(CN(C(=O)CCC(=O)Nc1ccccn1)c1ccc(F)cc1)NCc1ccc(F)cc1,i,i,i,i,i
CCN(CC)S(=O)(=O)c1ccc(Cl)c(C(=O)Oc2cccc(-c3cnc4ccccc4n3)c2)c1,i,-7.1*,i,i,i
Cc1cc2c(=O)oc(-c3ccc(F)cc3)nc2s1,i,i,i,i,-23*
O=C(CSc1nnc(CNc2ccc(F)cc2)n1Cc1ccccc1)NCc1ccccc1,i,i,i,i,-6.4*
COc1ccc(S(=O)(=O)Cc2ccc(C(=O)NCCc3cc(OC)ccc3OC)o2)cc1,i,i,7.5*,i,i
Cc1ccccc1OCCC(=O)Nc1ccc2c(C)cc(=O)oc2c1,i,i,i,i,i
O=C1CCCN1CCCNc1ncnc2c1[nH]c1ccc(Cl)cc12,i,i,i,37*,i
C/C(=N/N1CCN(c2ccccn2)CC1)c1cccc([N+](=O)[O-])c1,i,i,i,i,i
CC1=C(C(=O)c2ccccc2)C(c2ccc(O)cc2)NC(=S)N1 (stereo not given),i,i,i,i,i
COc1ccc(-c2oc3ncnc(NCCCN4CCOCC4)c3c2-c2ccc(OC)cc2)cc1,i,i,i,i,i
Cc1ccc(/C=C2\SC(=S)N(c3cccnc3)C2=O)o1,i,i,i,i,i
O=C(Nc1ccc2c(c1)OCO2)c1cnn2c(C(F)(F)F)cc(-c3ccco3)nc12,x,x,i,i,i
SMILES,RGS4 block,RGS4 pot,MrgX1 PAM,MrgX1 ag,MrgX1 antag
CCN(c1ccccc1)P(=O)(Nc1ccccc1)Nc1ccccc1,i,i,i,i,i
CC(C)CC(=O)Nc1nnc(SCC(=O)NCC2CCCO2)s1 (stereo not given),i,i,i,i,i
COc1ccc2nc(NC(=O)c3ccc([N+](=O)[O-])o3)sc2c1,i,i,12*,i,i
Cc1ccc(-c2csc(NC(=O)COC(=O)c3cccc(S(=O)(=O)N4CCOCC4)c3)n2)cc1,i,i,i,i,-4.8*
O=C(c1ccc(F)cc1)N1CCC(C(=O)N2CCN(S(=O)(=O)c3cccc([N+](=O)[O-])c3)CC2)CC1,i,i,i,i,i
CC(C)(C)C(=O)c1sc2nc(-c3cccs3)cc(C(F)(F)F)c2c1N,i,-9.7*,i,i,i
Cc1ccc(-n2cc(-c3ccccc3)c3c(N4CCOCC4)ncnc32)cc1,i,-7.3*,x,x,x
Cn1c(=O)c(Nc2ccc(Cl)cc2)c2c3c(cccc31)C(=O)c1ccccc1-2,i,-7*,i,i,i
CN(C(=O)CSc1nnc(-c2ccccc2F)o1)c1ccccc1,i,i,i,i,i
CC(C)n1nc(C(=O)Nc2cccc(S(=O)(=O)NCc3ccco3)c2)c2ccccc2c1=O,i,-7.2*,i,i,i
CCc1ccc2[nH]c(O)c(N=NC3=NC(=O)CS3)c2c1,i,i,i,i,i
O=C(CCCCCCCCC(=O)N/N=C/c1ccco1)N/N=C/c1ccco1,i,i,i,i,-5.7*
COc1ccc(-c2cc([C@H]3[C@@H]4C=CCC[C@@]4(C)C(=O)N3Cc3ccccc3)ccc2F)cc1,i,i,i,i,-5.4*
Cc1nn(Cc2ccccc2Cl)c(C)c1NC(=O)/C=C/c1cnn(C)c1,i,i,i,i,-4.6*
Cc1ccc(-c2csc(NC(=O)CSc3nc4ccccc4c(=O)n3CCCN(C)C)n2)cc1,i,i,i,i,i
O=C(NCCc1ccccc1)C1CCC(CNS(=O)(=O)c2cccc3cccnc23)CC1 (stereo not given),i,i,i,i,i
Cc1ccccc1-n1ncc2c1CC(C)(C)CC2NC(=O)c1cn[nH]c1C (stereo not given),i,i,i,i,i
Cc1nnc2n(c1=O)C(CS(=O)(=O)c1ccc3ccccc3c1)CS2 (stereo not given),i,i,i,i,i
O=C(Nc1ccc(Cl)cc1)c1ccc2c(=O)n3c(nc2c1)CCCCC3,i,i,i,i,i
O=C1COc2ccc(N3C(=O)C=CC3=O)cc2N1,5*,i,i,i,i
O=C(Nc1ccc(Cl)cc1)[C@@H]1[C@@H]2C(=O)N(c3ccc(Cl)cc3)C(=O)[C@@H]2[C@H]2C=CC=NN21,i,i,i,i,i
Nc1nnc(SCC(=O)c2ccccc2)s1,i,i,i,i,i
COc1ccc(S(=O)(=O)Cc2ccc(C(=O)N3CCN(c4cc(Cl)ccc4C)CC3)o2)cc1,i,-8.2*,i,i,i
